Measurements from ChEMBL document CHEMBL4350958, “Rational Design of Short Peptide Variants by Using Kunitzin-RE, an Amphibian-Derived Bioactivity Peptide, for Acquired Potent Broad-Spectrum Antimicrobial and Improved Therapeutic Potential of Commensalism Coinfection of Pathogens” (J Med Chem, 2019).
In brackets after ≈: the same amount, converted by molar mass. Where a SMILES comes first, the peptide text is derived from it.

Experiments:
[1] = tested on: Escherichia coli; test: Antibacterial activity against Escherichia coli 078 measured after 24 hrs; assay type: functional; details: Escherichia coli, 078, 24 h
Method in brief: (§1)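 Broth microdilution adapted from NCCLS. Mid-log bacteria were diluted in MHB to a final (0.5–1) × 10^5 CFU mL−1. Peptides were serially diluted in 0.2% BSA and mixed with an equal volume of cells. After 24 h at 37 °C, MIC was read at A492 as the lowest concentration inhibiting 95% of growth. At least three independent experiments, each with three technical replicates.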

[2] = tested on: Escherichia coli; test: Antibacterial activity against Escherichia coli ATCC 25922 measured after 18 to 24 hrs in presence of KCl; assay type: functional
[3] = tested on: Staphylococcus aureus; test: Antibacterial activity against Staphylococcus aureus ATCC 29213 measured after 18 to 24 hrs in presence of CaCl2; assay type: functional
[4] = tested on: Escherichia coli; test: Antibacterial activity against Escherichia coli ATCC 25922 measured after 18 to 24 hrs in presence of NaCl; assay type: functional
[5] = tested on: Candida parapsilosis; test: Antifungal activity against Candida parapsilosis cgmcc2.3989 measured after 48 hrs by broth microdilution method; assay type: functional; details: Lodderomyces parapsilosis, cgmcc2.3989, 48 h
Method in brief: (§2)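 Modified CLSI M27-A2 microdilution. Yeast colonies were diluted in MOPS-buffered RPMI 1640 to a final (0.5–1) × 10^3 CFU mL−1 and mixed with an equal volume of peptide serially diluted in 0.2% BSA. After 48 h at 28 °C, MIC was read at A492 as the lowest concentration inhibiting 95% of growth. At least three independent experiments, each with three technical replicates.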

[6] = tested on: Candida albicans; test: Antifungal activity against Candida albicans cgmcc2.2086 measured after 48 hrs by broth microdilution method; assay type: functional; details: cgmcc2.2086, 48 h; method in brief: as §2
[7] = tested on: Candida albicans; test: Antifungal activity against Candida albicans cgmcc2.2086 measured after 48 hrs in presence of FeCl by broth microdilution method; assay type: functional; details: cgmcc2.2086, 48 h
[8] = tested on: Staphylococcus aureus; test: Antibacterial activity against Staphylococcus aureus ATCC 29213 measured after 18 to 24 hrs in presence of NaCl; assay type: functional
[9] = tested on: Escherichia coli; test: Bactericidal activity against Escherichia coli K99 incubated for 24 hrs followed by replating on agar plate and measured after overnight incubation; assay type: functional; details: K99, 24 h, read-out: MBC>99.9
Method in brief: (§3)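 Mid-log bacteria diluted in MHB to (0.5–1) × 10^5 CFU/mL and mixed 1:1 with peptide serially diluted in 0.2% BSA. After 24 h at 37 °C, 50 μL of each mixture was plated on agar and incubated overnight. MBC taken as the lowest concentration killing >99.9% of cells. At least three independent experiments, each with three technical replicates.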

[10] = tested on: Escherichia coli; test: Antibacterial activity against Escherichia coli K99 measured after 24 hrs; assay type: functional; details: K99, 24 h; method in brief: as §1
[11] = tested on: Candida albicans; test: Antifungal activity against Candida albicans cgmcc2.2086 measured after 48 hrs in presence of NaCl by broth microdilution method; assay type: functional; details: cgmcc2.2086, 48 h
[12] = tested on: Candida albicans; test: Antifungal activity against Candida albicans cgmcc2.2086 measured after 48 hrs in presence of NH4Cl by broth microdilution method; assay type: functional; details: cgmcc2.2086, 48 h
[13] = tested on: Escherichia coli; test: Antibacterial activity against Escherichia coli ATCC 25922 measured after 18 to 24 hrs in presence of FeCl3; assay type: functional
[14] = tested on: Salmonella typhimurium; test: Bactericidal activity against Salmonella typhimurium C7731 incubated for 24 hrs followed by replating on agar plate and measured after overnight incubation; assay type: functional, Salmonella enterica subsp. enterica serovar Typhimurium; details: Salmonella enterica, C7731, 24 h; read-out: MBC>99.9; method in brief: as §3
[15] = tested on: Candida albicans; test: Antifungal activity against Candida albicans cgmcc2.2086 measured after 48 hrs in presence of CaCl by broth microdilution method; assay type: functional; details: cgmcc2.2086, 48 h
[16] = tested on: Salmonella typhimurium; test: Antibacterial activity against Salmonella typhimurium ATCC 14028 measured after 24 hrs; assay type: functional, Salmonella enterica subsp. enterica serovar Typhimurium; details: Salmonella enterica, ATCC 14028, 24 h; method in brief: as §1
[17] = tested on: Staphylococcus aureus; test: Bactericidal activity against Staphylococcus aureus ATCC 25923 incubated for 24 hrs followed by replating on agar plate and measured after overnight incubation; assay type: functional; details: ATCC 25923, 24 h, read-out: MBC>99.9
Method in brief: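 After the 24 h, 37 °C MHB microdilution MIC assay, 50 μL from each well was plated on agar and incubated overnight. MBC taken as lowest peptide concentration killing >99.9% of cells. At least three independent experiments, each with three technical replicates.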

[18] = tested on: Staphylococcus aureus; test: Antibacterial activity against Staphylococcus aureus ATCC 29213 measured after 18 to 24 hrs in presence of FeCl3; assay type: functional
[19] = tested on: Escherichia coli; test: Bactericidal activity against Escherichia coli 078 incubated for 24 hrs followed by replating on agar plate and measured after overnight incubation; assay type: functional; details: Escherichia coli, 078, 24 h; read-out: MBC>99.9
Method in brief: (§4)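 After the 24 h, 37 °C MHB microdilution (0.5–1 × 10^5 CFU mL−1 inoculum, peptides diluted in 0.2% BSA), 50 μL from each well was plated on agar and incubated overnight. MBC was taken as the lowest concentration killing >99.9% of cells. Three or more independent experiments, each with triplicate technical replicates.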

[20] = tested on: Escherichia coli; test: Bactericidal activity against Escherichia coli ATCC 25922 incubated for 24 hrs followed by replating on agar plate and measured after overnight incubation; assay type: functional; details: ATCC 25922, 24 h, read-out: MBC>99.9; method in brief: as §4
[21] = tested on: Staphylococcus epidermidis; test: Bactericidal activity against Staphylococcus epidermidis ATCC 12228 incubated for 24 hrs followed by replating on agar plate and measured after overnight incubation; assay type: functional; details: ATCC 12228, 24 h, read-out: MBC>99.9; method in brief: as §3
[22] = tested on: Staphylococcus aureus; test: Antibacterial activity against methicillin-resistant Staphylococcus aureus ATCC 43300 measured after 24 hrs; assay type: functional; details: ATCC 43300, 24 h
Method in brief: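 Broth microdilution modified from NCCLS. Mid-log bacteria at (0.5–1) × 10^5 CFU mL−1 in MHB, mixed with peptides serially diluted in 0.2% BSA. Incubated 24 h at 37 °C, read at A492. MIC taken as lowest concentration giving 95% growth inhibition. At least three independent experiments, each with three technical replicates.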

[23] = tested on: Escherichia coli; test: Antibacterial activity against Escherichia coli UB1005 measured after 24 hrs; assay type: functional; details: UB1005, 24 h; method in brief: as §1
[24] = tested on: Salmonella typhimurium; test: Antibacterial activity against Salmonella typhimurium C7731 measured after 24 hrs; assay type: functional, Salmonella enterica subsp. enterica serovar Typhimurium; details: Salmonella enterica, C7731, 24 h; method in brief: as §1
[25] = Therapeutic index, ratio of MHC10 for hemolytic activity in human RBC to MIC95 against Staphylococcus aureus ATCC 29213; assay type: toxicity; details: human red blood cells (erythrocytes), read-out: TI
Method in brief: (§5)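 Therapeutic index = MHC divided by MIC. MHC is the lowest concentration giving >10% lysis of human RBC (1 h, 37 °C, 1-128 µM, A576). MIC is 95% growth inhibition by broth microdilution: bacteria in MHB 24 h at 37 °C; Candida in MOPS-buffered RPMI 1640 at (0.5–1) × 10^3 CFU mL−1, 48 h at 28 °C.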

[26] = tested on: Erythrocyte; test: Hemolytic activity in human RBC measured after 1 hr; assay type: ADME, cell-based
Method in brief: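 Fresh healthy-donor human erythrocytes at ~1% (v/v) in PBS pH 7.4, mixed 1:1 with peptide (1–128 µM), 1 h at 37 °C. After centrifugation at 1000×g, supernatant hemoglobin read at 576 nm. Untreated cells set 0% and 0.1% Triton X-100 set 100%. MHC defined as the concentration giving >10% hemolysis. Three or more independent experiments, triplicates.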

[27] = Therapeutic index, ratio of MHC10 for hemolytic activity in human RBC to MIC95 against Staphylococcus epidermidis ATCC 12228; assay type: toxicity; details: human red blood cells (erythrocytes), read-out: TI; method in brief: as §5

Row | Molecule | MIC95 [1] [µM] | MIC95 [2] [µM] | MIC95 [3] [µM] | MIC95 [4] [µM] | MIC95 [5] [µM] | MIC95 [6] [µM] | MIC95 [7] [µM] | MIC95 [8] [µM] | MIC95 [10] [µM] | MIC95 [11] [µM] | MIC95 [12] [µM] | MIC95 [13] [µM] | MIC95 [15] [µM] | MIC95 [16] [µM] | MIC95 [18] [µM] | MIC95 [22] [µM] | MIC95 [23] [µM] | MIC95 [24] [µM] | selectivity ratio [25] | MHC10 [26] [µM] | also measured
1 | CC(C)(O/N=C(\C(=O)N[C@@H]1C(=O)N2C(C(=O)[O-])=C(C[n+]3ccccc3)CS[C@H]12)c1csc(N)n1)C(=O)O [CEFTAZIDIME] | 0.5 (≈ 0.273 µg/mL) | 2 | 32 | 4 | > 128 | > 128 | > 128 | 16 | 0.5 (≈ 0.273 µg/mL) | > 128 | > 128 | 2 | > 128 | 1 (≈ 0.547 µg/mL) | 16 | 16 (≈ 8.75 µg/mL) | 1 (≈ 0.547 µg/mL) | 1 (≈ 0.547 µg/mL) |  |  | MBC [9]: 1 µM (≈ 0.547 µg/mL); MBC [14]: 1 µM (≈ 0.547 µg/mL); MBC [17]: 32 µM (≈ 17.5 µg/mL); MBC [19]: 0.5 µM (≈ 0.273 µg/mL); MBC [20]: 2 µM (≈ 1.09 µg/mL); MBC [21]: 32 µM (≈ 17.5 µg/mL)
2 | H-AARIILRDRFR-NH2 | > 128 | 128 | > 128 | > 128 | > 128 | > 128 | > 128 | > 128 | > 128 | > 128 | > 128 | > 128 | > 128 | > 128 | > 128 | > 128 | > 128 | > 128 | 2 | > 128 | selectivity ratio [27]: 2
3 | H-AAKIILNPKFR-NH2 | > 128 | 128 | > 128 | > 128 | > 128 | > 128 | > 128 | > 128 | > 128 | > 128 | > 128 | > 128 | > 128 | > 128 | > 128 | > 128 | > 128 | > 128 | 2 | > 128 | selectivity ratio [27]: 2
4 | CC[C@H](C)[C@H](NC(=O)[C@H](CCCCN)NC(=O)[C@H](C)NC(=O)[C@H](C)N)C(=O)N[C@H](C(=O)N[C@@H](CC(C)C)C(=O)N[C@@H](CC(N)=O)C(=O)N1CCC[C@H]1C(=O)N[C@@H](CCCCN)C(=O)N[C@@H](Cc1ccccc1)C(=O)N[C@@H](CCCNC(=N)N)C(=O)N[C@@H](CS)C(=O)N[C@@H](CCCCN)C(=O)N[C@@H](C)C(=O)N[C@@H](C)C(=O)N[C@@H](Cc1ccccc1)C(=O)N[C@@H](CS)C(N)=O)[C@@H](C)CC (H-AAKIILNPKFRCKAAFC-NH2) | > 128 | 32 | > 128 | > 128 | > 128 | > 128 | > 128 | > 128 | 32 (≈ 60.6 µg/mL) | > 128 | > 128 | 32 | > 128 | 64 (≈ 121 µg/mL) | > 128 | > 128 | 64 (≈ 121 µg/mL) | > 128 | 0.3 | 32 | MBC [9]: 64 µM (≈ 121 µg/mL); selectivity ratio [27]: 0.3; MBC [17]: > 128 µM; MBC [20]: 64 µM (≈ 121 µg/mL)
